This is a sample that favours compounds with a hit; in the whole collection about 2.7% have one here.
OX1R antag-1 = OX1R (HCRTR1) antagonists, primary screen, fluorescence, CHO/OX1R cells, Fluo-8 calcium, orexin A; inhibition, % at 5 µM; Fluo-8 calcium fluorescence; Orexin/Hypocretin receptor type 1 (Homo sapiens), O43613; actives 0.43% (n = 330,000); AID 434989, 2010;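 active = inhibition above its plate's threshold, mean inhibition of all tested compounds on the plate plus 3 SD, cut at about 37% in these data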;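 note: 0% = orexin A challenge wells and 100% = SB-334867-A antagonist wells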
V1R ag counter = agonists of human V1a receptor, primary screen, counter-screen for OXTR agonist project, fluorescence, CHO-V1R cells | Vasopressin V1a receptor (Homo sapiens), P37288 | Fluo-8 calcium fluorescence, agonist mode; 0% DMSO, 100% 3 nM vasopressin | activation, % at 3 µM | actives 0.25% (n = 320,000) | AID 2797, 2010;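 active = activation above the mean activation of all tested compounds plus 3 SD, per screening run, cut at about 20% in these data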;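 note: signal is peak over basal fluorescence ratio across a 100 second FLIPR read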
CHO parental Ca = ATP-evoked calcium signal inhibitors, parental CHO, primary screen, counter-screen for OX1R antagonist project, cell-based, fluorescence, Fluo-8 calcium dye; parental CHO-K1, ATP-induced calcium, Fluo-8 fluorescence; inhibition, % at 5.6 µM; actives 0.63% (n = 330,000); AID 463079, 2010;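 active = inhibition above that plate's mean sample inhibition plus 3 SD, cut at about 26% in these data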;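 note: 0% = ATP-challenged DMSO wells and 100% = DMSO wells without ATP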
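Assay system – parental CHO cells · Reagent – ATP stimulus · Detection – intracellular calcium via Fluo-8 no-wash fluorescent dye · Evaluation – percent inhibition of ATP-evoked calcium rise, normalized to controls · Controls – ATP wells versus no-ATP DMSO wells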
OXTR ag = human OXTR agonists, primary screen, fluorescence, CHO-OTR cells, Fluo-8 calcium. Oxytocin receptor (Homo sapiens), P30559. Fluo-8 calcium fluorescence; normalized: DMSO 0%, oxytocin 100%. activation, % at 3 µM. actives 0.32% (n = 320,000). AID 2435, 2010;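 active = activation above the mean of all tested compounds plus 3 SD, cutoff set per screening run, cut at about 20% in these data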;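 note: peak over basal fluorescence ratio from a 100 s FLIPR kinetic read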
Target sequence (P30559 whole entry, looked up): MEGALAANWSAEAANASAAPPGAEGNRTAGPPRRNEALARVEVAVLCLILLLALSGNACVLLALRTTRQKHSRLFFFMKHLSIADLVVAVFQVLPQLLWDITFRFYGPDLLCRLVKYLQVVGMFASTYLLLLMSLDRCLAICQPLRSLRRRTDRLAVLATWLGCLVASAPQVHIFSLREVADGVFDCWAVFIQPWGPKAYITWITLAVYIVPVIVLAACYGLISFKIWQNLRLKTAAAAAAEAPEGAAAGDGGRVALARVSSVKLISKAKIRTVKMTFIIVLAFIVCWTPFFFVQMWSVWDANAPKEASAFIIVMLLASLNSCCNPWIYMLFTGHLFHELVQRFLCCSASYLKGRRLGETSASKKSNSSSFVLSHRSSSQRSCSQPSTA
OXTR potentiator = human OXTR potentiators, primary screen, fluorescence, CHO-OTR cells, Fluo-8 calcium; Oxytocin receptor (Homo sapiens), P30559; Fluo-8 calcium fluorescence, potentiator mode; 0% = oxytocin EC15, 100% = EC100; activation, % at 3 µM; actives 0.061% (n = 320,000);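 active = activation above that plate's cutoff, the mean activation of tested compounds plus 3 SD, cut at about 6.6% in these data, passing the limit was not always enough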;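 note: 100% uses oxytocin at 75 nM as the full agonist control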
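Dosing: Single dose, 3.0 µM nominal final compound concentration | Material: Human OTR in CHO cells | Technique: Kinetic Fluo-8 calcium fluorescence | Benchmarks: EC15 oxytocin alone as 0%, 75 nM oxytocin as 100% | Probe or stimulus: Oxytocin at about EC15, sub-maximal agonist stimulus | Incubation: Compound 6 min at room temperature before oxytocin, 100 s read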
OX1R antag-2 = antagonists of human orexin 1 receptor (OX1R); inhibition, % at 6.6 µM; actives 1.8% (n = 330,000); OX1R-expressing cells, FRET antagonist read-out; Orexin/Hypocretin receptor type 1 (Homo sapiens), O43613; in the data active = inhibition mostly above about 38%, no sharp cut-off; inactive = mostly below about 40%;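 note: 0% = agonist challenge alone and 100% = reference antagonist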
Starred values were filed as active, the others as inactive.

SMILES | OX1R antag-1 | V1R ag counter | CHO parental Ca | OXTR ag | OXTR potentiator | OX1R antag-2
CN(C)c1ccc(N=Nc2ccccc2C(=O)OCC(=O)N2CCCCCC2)cc1 | -13.6 | -1.5 | 29.2* | -1.7 | -0.5 | 6.4
COc1ccc(Cl)cc1NC(=O)C(OC)c1ccccc1 (centres undefined) | -15.4 | -2.0 | 15.3 | -2.2 | -0.4 | 6.9
Cc1ncsc1C(=O)N1CCCC(C(=O)c2ccc3ccccc3c2)C1 (centres undefined) | -20.7 | 9.2 | -15.3 | 3.0 | 8.5 | 30.2
COCCNS(=O)(=O)c1ccc(F)c(OC)c1 | -11.7 | -0.3 | -1.8 | 0.5 | -5.2 | 1.4
CC(C)(C)c1cc[n+](C2=C([O-])c3ccccc3C(=O)/C2=N\S(=O)(=O)c2ccccc2)cc1 | -21.5 | -1.2 | -11.4 | -2.3 | -4.0 | 67.2*
COc1ccc(N2CCN(C(=O)CNC(=O)c3cccc(Br)c3)CC2)cc1 | -19.8 | 7.1 | -18.1 | 0.1 | -3.2 | 27.8
O=C(Oc1ccc2ccccc2c1Br)N1CCCCCC1 | -14.8 | -1.2 | 33.0* | -2.8 | -1.2 | 18.5
CCN1CCN(c2nnc(-c3ccc(C)cc3)c3ccccc23)CC1 | -24.4 | 1.0 | -1.1 | -1.2 | -8.4 | 6.5
O=C(COC(=O)c1ccc([N+](=O)[O-])s1)NNC(=O)c1ccccc1 | 4.8 | 1.4 | 2.9 | 1.8 | -2.7 | 56.7*
CC(C)(C)NC(=O)CN1C(=O)NC(c2ccccc2)(c2ccccc2)C1=O | -26.6 | 3.4 | -13.4 | 2.8 | -8.4 | 23.3
Cc1ccc(S(=O)(=O)Nc2cc3c4c(c2)CCC(=O)N4CCC3)cc1 | -12.5 | -0.1 | -0.6 | 1.1 | -0.1 | -0.5
Cn1cccc1/C=C1\SC(=Nc2cccc(O)c2)NC1=O | -15.4 | -0.3 | -7.3 | -0.1 | -16.4 | 41.8*
CCOC(=O)c1c(C)oc2c1c(C(c1ccccc1)N1CCOCC1)c(O)c1ccccc12 (centres undefined) | -13.6 | -0.9 | -24.2 | -1.3 | -2.7 | 61.7*
COc1ccc(CNc2nc3ccccc3n2CCN2CCCCC2)cc1 | -28.7 | -0.5 | -11.8 | -1.1 | -4.4 | 9.9
COc1ccc(CCNc2nc(-c3ccc(O)cc3)cs2)cc1OC | 61.0* | 11.6 | 58.1* | 13.1 | -14.2 | 32.1*
O=C(NCc1ccco1)c1cc2cc3ccc(Cl)cc3nc2o1 | 0.0 | -0.3 | 29.2 | -0.5 | -14.4 | 32.0
COc1ccc(Cl)cc1NC(=O)COC(=O)C1=NNC(=O)CC1 | -10.0 | 0.4 | -12.7 | 0.6 | -4.5 | 6.2
CCc1oc2ccccc2c1C(=O)c1cc(Br)c(O)c(Br)c1 | -15.5 | 6.3 | -13.7 | 2.7 | -8.2 | 75.6*
CC1CCCC(C)N1C(=O)c1ccc2c(c1)S(=O)(=O)c1ccccc1C2=O (centres undefined) | -21.9 | 5.9 | -15.3 | 2.8 | -9.2 | 41.8*
Oc1ccc(-c2csc(-c3ccccc3)n2)cc1O | 15.6 | 0.3 | 27.8* | 1.6 | -4.9 | 14.5
CCCNC(=O)C1CCC(CNS(=O)(=O)c2cccc3nsnc23)CC1 (centres undefined) | 7.6 | 1.3 | 0.3 | 2.4 | -2.9 | 33.6
O=c1[nH]c(/C=C\c2ccc(O)cc2)nc(O)c1[N+](=O)[O-] | -12.4 | 0.6 | 6.5 | 0.4 | -2.0 | 46.9*
COc1ccc(N=C2C(=O)N3CCCc4cccc2c43)cc1 | -14.7 | -0.8 | -11.0 | -1.1 | -8.8 | 65.7*
O=C(NCC1CCCO1)c1sc(=S)n2c1[nH]c(=O)c1ccc(C(=O)N3CCCCC3)cc12 (centres undefined) | -10.7 | -1.2 | -8.2 | -1.5 | -9.2 | 25.4
